# The list is not random: actives were taken first. Their share in the collection is about 1.3%.
# PLCb3 inh = inhibitors of human phospholipase C beta3; Q01970; Purified PLC-beta3, fluorogenic substrate, fluorescence; inhibition, % at 12.2 µM; 0.18% of 370,000 active; AID 720704; in the data active = inhibition above about 11%;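 also: 0% = median of compound wells on plate and 100% = full blocker control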
# Target sequence (Q01970 whole entry, looked up): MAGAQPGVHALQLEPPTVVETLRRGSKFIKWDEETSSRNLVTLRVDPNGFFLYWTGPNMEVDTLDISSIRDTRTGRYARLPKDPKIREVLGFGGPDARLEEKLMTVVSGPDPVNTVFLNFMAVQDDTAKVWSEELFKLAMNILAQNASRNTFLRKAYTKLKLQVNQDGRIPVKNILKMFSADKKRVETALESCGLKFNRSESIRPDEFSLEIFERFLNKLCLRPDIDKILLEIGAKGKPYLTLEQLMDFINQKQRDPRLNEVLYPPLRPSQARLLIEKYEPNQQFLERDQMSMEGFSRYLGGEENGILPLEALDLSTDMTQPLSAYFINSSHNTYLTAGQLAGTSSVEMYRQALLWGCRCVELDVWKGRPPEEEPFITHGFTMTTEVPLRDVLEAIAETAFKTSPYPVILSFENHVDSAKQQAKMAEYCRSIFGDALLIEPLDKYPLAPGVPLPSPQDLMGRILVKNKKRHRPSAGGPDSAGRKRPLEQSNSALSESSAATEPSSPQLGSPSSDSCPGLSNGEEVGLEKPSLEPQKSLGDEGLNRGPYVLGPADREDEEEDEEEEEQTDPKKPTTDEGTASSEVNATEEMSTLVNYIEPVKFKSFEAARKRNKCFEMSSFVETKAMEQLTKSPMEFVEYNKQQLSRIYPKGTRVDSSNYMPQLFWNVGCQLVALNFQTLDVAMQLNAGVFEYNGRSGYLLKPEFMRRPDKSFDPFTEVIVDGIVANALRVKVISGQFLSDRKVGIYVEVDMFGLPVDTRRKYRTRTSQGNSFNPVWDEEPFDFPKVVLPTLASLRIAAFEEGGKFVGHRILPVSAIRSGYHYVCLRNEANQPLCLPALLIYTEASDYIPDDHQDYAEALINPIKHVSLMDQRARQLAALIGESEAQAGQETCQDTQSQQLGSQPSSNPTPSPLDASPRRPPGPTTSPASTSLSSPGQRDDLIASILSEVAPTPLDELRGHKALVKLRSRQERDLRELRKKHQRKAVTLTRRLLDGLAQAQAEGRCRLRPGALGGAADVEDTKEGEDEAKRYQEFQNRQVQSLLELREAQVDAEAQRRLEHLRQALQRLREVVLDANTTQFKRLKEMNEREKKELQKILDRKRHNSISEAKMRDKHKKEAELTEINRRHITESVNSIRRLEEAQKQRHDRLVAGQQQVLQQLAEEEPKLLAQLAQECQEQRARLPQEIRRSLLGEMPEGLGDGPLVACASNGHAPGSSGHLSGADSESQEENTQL
# PLC-gamma1 inh = blocks human PLC-gamma1 enzyme activity; P19174; purified PLC-gamma1, fluorogenic substrate, fluorescence; inhibition, % at 12.2 µM; 0.84% of 370,000 active; AID 720700; in the data active = inhibition above about 9.5%
# Arr AP2 block = inhibitors of human beta-arrestin and AP2 interaction | 0.31% of 340,000 active | inhibition, % at 10 µM | FITC-arrestin peptide / GST-AP2 beads, flow cytometry; AP2 beta2 appendage carries R879A mutation;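 active = inhibition above a set limit, near 3 SD of compounds lacking own fluorescence, cut at about 54% in these data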;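 also: plate controls were DMSO wells for no effect and 5 µM unlabelled arrestin peptide for full effect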
#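 Material – AP2 appendage R879A on GSH beads · Buffer or medium – PBS with 0.05% Tween 20 and 0.1% BSA · Probe or stimulus – fluorescein-tagged arrestin peptide at 50 nM final · Incubation – compound with beads 12 min RT, then probe 1 h RT · Detection – high-throughput flow cytometry of beads, ex 488, em 535 nm · Evaluation – percent response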
# NTR1 agonist = agonists of human neurotensin receptor NTR1; 0.17% of 330,000 active; P30989; NTR1-U2OS beta-arrestin-GFP spot imaging, agonist mode; activation, % at 20 µM;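 active = activation at or above 40% of the spot to cytoplasm intensity ratio, with at least 20 cells analyzed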;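 also: 0% = DMSO without peptide and 100% = 100 nM NTR1 peptide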
# Arr-AP2 CP1 = blocks beta-arrestin peptide binding to human AP2; GST-AP2 beads, FITC arrestin peptide binding, flow cytometry; GST-fused beta2-adaptin appendage, R879A mutant; 2% of 1,300 active; inhibition, % at 10 µM; shares compounds with Arr AP2 block;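 active = inhibition above a set limit, roughly 3 SD of non-fluorescent compound noise, cut at about 38% in these data; inactive = inhibition at or below that limit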;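 also: loss of bead fluorescence from 50 nM FITC arrestin peptide bound to appendage; 0% = negative control wells and 100% = excess unlabelled arrestin peptide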
# GST GSH counter = disrupts GST binding to glutathione beads, arrestin-AP2 artifact | shares compounds with Arr AP2 block | GST-fluorescein binding to GSH beads, fluorescence, counter-screen | inhibition, % at 10 µM | 2% of 1,300 active;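 active = inhibition above 50%, about 3 SD of the inhibition seen with non-fluorescent compounds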;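 also: fluorescein maleimide labelled GST captured on 4 micron glutathione beads; higher means more loss of bead fluorescence from quenching or blocked binding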
# An asterisk follows results filed as active; i = inactive; · = no result shown.
SMILES,PLCb3 inh,PLC-gamma1 inh,Arr AP2 block,NTR1 agonist,Arr-AP2 CP1,GST GSH counter
COC(=O)CSc1nc(N)nc(C)c1Br,2.1,2.4,56.0*,0.2,-13.0,-3.0
O=C(N/N=C/c1cccc([N+](=O)[O-])c1)c1cccc(Br)c1,-1.5,-7.7,104.3*,-1.5,12.8,60.3*
CCOc1ccc(S(=O)(=O)N2CCN(CC)CC2)cc1NC(=O)c1ccccc1F,-0.7,4.8,1.1,1.3,6.5,1.6
CCOC(=O)C1=C(COC(=O)CSc2ccc(Br)cc2)NC(=O)NC1C (stereo not drawn),-4.7,-3.8,-6.1,1.0,·,·
O=[N+]([O-])c1ccc(CNc2cccc(Cl)c2)s1,-5.4,0.3,60.4*,4.0,-7.2,1.1
COCC(C)n1c(SCC(=O)NC(=O)Nc2ccc3c(c2)OCCO3)nc2ccccc2c1=O (stereo not drawn),-14.2,-0.6,55.5*,0.2,8.2,-11.2
O=C(Cn1c(=O)oc2ccccc21)N1CCN(c2ccccc2)CC1,-1.4,-1.4,4.4,-7.1,·,·
CCOC(=O)C1CCN(c2cc3c(cc2NC(=O)c2ccccc2Cl)n(C)c(=O)n3C)CC1,-242.4,-170.4,-6.4,7.6,-4.1,1.1
CCNc1ccc2noc3c2c1C(=O)c1ccccc1-3,i,i,62.9*,-0.7,33.6,91.0*
COc1cc(C(=O)Nc2cccc3cccnc23)cc(OC)c1OC,-3.6,1.2,-5.3,0.1,·,·
OC(C#Cc1ccccn1)c1cccs1 (stereo not drawn),-16.4,-11.0,99.1*,2.8,-5.7,-1.3
O=C(O)/C=C\C(=O)Nc1ccc(OC(F)F)cc1,0.2,4.1,54.4*,1.5,-11.6,-1.2
Oc1ccc(C[C@@H]2CNCCN2CCc2cccc3ccccc23)cc1,0.6,-0.5,-1.3,2.3,·,·
C[C@@H]1ON(C)[C@H]2C[C@H]3c4cc(N5CCCCC5)ccc4CCN3C[C@@H]12,-2.1,-2.0,·,·,·,·
O=c1[nH]ncc(N/N=C\c2cccnc2)c1Cl,-7.9,0.3,-1.8,-0.8,·,·
CNCC(=O)Nc1ccc(Cl)c(C(F)(F)F)c1,0.1,1.6,0.1,0.3,·,·
O=C(c1cccc(C(F)(F)F)c1)N1CC[C@H]2[C@H](CCCN2Cc2ccccc2)C1,2.8,-1.6,·,·,·,·
O=C(O)c1ccc2c(c1)C(=O)/C(=C/c1ccccc1)C2=O,-15.4,-12.1,2.8,-0.8,·,·
CCOC(=O)[C@]12CCCC3=C1N(CCC3)C(=O)[C@@H](CC(=O)NCc1cccc(C(F)(F)F)c1)C2,0.5,-0.6,·,·,·,·
O=S1(=O)c2ccc(N3CC[C@H](O)C3)cc2O[C@@H]2CCN1C2,2.2,3.3,·,·,·,·
COc1cc2c(cc1NC(=O)COCC(=O)O)oc1ccccc12,-6.9,0.1,26.9,1.7,·,·
CCCOc1ccc(C(=O)Nc2ccc(N3CCOCC3)cc2N2CCOCC2)cc1OCC,-6.0,-0.9,·,·,·,·
CCc1nc2c(OC)cccn2c1N(C)C(=O)c1ccccc1F,-5.7,-10.6,·,·,·,·
COc1ccccc1C(=O)NC(=O)CSc1nc2nc(C)cc(C)n2n1,-5.3,1.2,0.0,3.7,·,·
CCOC(=O)[C@]12CCCCC/C=C\1N(CCc1ccc(Cl)cc1)C(=O)[C@H]2CC(=O)NCc1ccc(C)o1,4.2,4.3,·,·,·,·
SMILES,PLCb3 inh,PLC-gamma1 inh,Arr AP2 block,NTR1 agonist,Arr-AP2 CP1,GST GSH counter
COc1ccc(NC(=O)CCCCn2c(=O)[nH]c3ccccc3c2=O)cc1,1.6,0.0,4.6,0.0,-2.8,-3.0
COc1cc(NC(=O)C(C)Oc2ccccc2)c(C(=O)O)cc1OC (stereo not drawn),-1.4,-5.5,-0.7,1.4,-5.7,-4.6
CCCNC(=O)[C@@H]1CCCN1C(=O)C1CCN(S(=O)(=O)c2ccc(C)cc2)CC1,-4.4,0.8,54.4*,-0.9,4.7,-2.0
O=C1N2CCc3ccccc3C2CS(=O)(=O)N1Cc1ccc(F)cc1 (stereo not drawn),0.0,0.5,·,·,·,·
COCCn1c(CN2CCN(c3ccc(OC)cc3)CC2)nc2c1c(=O)n(C)c(=O)n2C,2.2,-0.7,9.4,1.4,·,·
COC(=O)[C@]1(CNS(=O)(=O)c2ccc(F)cc2)CC(=O)N(C)[C@@H]1c1ccccc1,2.0,-2.3,·,·,·,·
CCOc1ncccc1C(=O)Nc1cc(S(=O)(=O)N2CCCCC2)ccc1C,-4.0,-2.4,3.6,2.5,6.8,5.9
O=C(Cn1ccnc1)c1ccc(Cl)cc1,-6.6,1.3,55.0*,-0.5,-17.6,0.4
CC(=O)c1ccc(N2CCN(C(=O)c3ccc(S(=O)(=O)NCc4ccco4)cc3)CC2)cc1,-5.1,-3.1,-8.6,6.4,3.2,-4.8
Cc1sc2ncnc(NCc3ccco3)c2c1C,-6.1,-4.5,85.3*,-0.8,-5.6,-0.8
O=C(CCCCCN1C(=O)C2C3C=CC(C3)C2C1=O)N1CCN(c2ncccn2)CC1 (stereo not drawn),-5.0,-2.7,·,·,·,·
Cc1[nH]cnc1/C=N\NC(=O)c1cccc(S(=O)(=O)N(C)C)c1,-2.6,-1.3,·,·,·,·
CN1C(=O)C[C@@](C#N)(C(=O)N2CCOCC2)[C@H]1c1ccccc1,2.5,0.0,·,·,·,·
COc1cc(/C=N/NC(=O)c2cccnc2)ccc1OCC(=O)Nc1ccc(C)cc1,-7.1,-5.4,91.0*,1.6,1.1,-5.4
CCN1Cc2nnn(Cc3ccccc3)c2-c2ccccc2S1(=O)=O,6.7,2.1,·,·,·,·
Cc1ccccc1C(=O)OC(C)C(=O)NCc1ccc2c(c1)OCO2 (stereo not drawn),-5.9,-2.6,28.5,-0.5,·,·
CCOC(=O)C1=NOC(C(=O)Nc2nccs2)(C(=O)C2CC2)C1 (stereo not drawn),-2.7,-1.2,·,·,·,·
COc1ccc(NC(=O)C2CCCN(S(=O)(=O)c3c(C)[nH]c(=O)[nH]c3=O)C2)cc1OC (stereo not drawn),-0.8,3.1,60.5*,-1.9,-9.6,-3.1
C#CCNC(=O)c1ccc2sc([C@H]3C[C@H](O)[C@@H](CO)O3)nc2c1,1.9,-0.9,·,·,·,·
Oc1c(C=C2N=c3ccccc3=N2)sc(=S)n1C1CCCC1,-41.1,-29.4,110.3*,3.3,-1.9,-0.7
COc1cc(C(=O)OCCNC(=O)c2cccnc2)cc(OC)c1OC,3.7,0.8,58.3*,-1.7,-2.8,-12.3
O=C(NNC1=NS(=O)(=O)c2ccccc21)c1ccc(Cl)cc1,-0.9,3.5,57.6*,2.4,-11.1,-0.3
O=C(CSc1nnc(-c2ccccc2)n1-c1ccc(Cl)cc1)c1ccc(F)cc1,-0.1,1.0,·,·,·,·
COc1ccccc1C(=O)N(CN1CCCC1=O)c1cccc(Cl)c1,-0.2,0.4,-0.2,0.7,·,·

# Screening results deposited in PubChem BioAssay by several laboratories.
